To fix the notation:
B1: tRNA (parent)
chain: GUUCCGUUGGCGUAAUGGUAACGCGUCUCCCUCCUAAGGAGAAGACUGCGGGUUCGAGUCCCGUACGGAACG

Fewer inactive variants are shown than the library holds.

In the data set the parent is B1. Nature of the data set: yeast fitness relative to wild type (ratio to wild type); higher = fitter; tRNA-Arg(CCU), competitive growth, 37 C, YPD. In short, it runs like this:
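For this measurement, the tRNA-Arg(CCU) gene was varied by chemical synthesis at a 3% per-site mutation rate across 69 sites, and each variant was placed at the native genomic locus in Saccharomyces cerevisiae. The pooled strains went through a 24-hour competition in YPD at 37°C in six parallel replicates, with amplicons from start and end populations read by 100-nucleotide paired-end sequencing. Darwinian fitness relative to wild type followed from the change in each genotype's frequency. Genotypes needed ≥ 100 starting reads, and estimates < 0.5 were set to 0.5.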
Turning to GAUCCGUUGGCGUAAUGGUAACGCGUCUCCCUCCUAAGGAGAAGACUGUGGGUUCGAGUCCCGUACGGAACG [U2A C49U], the yeast fitness was 0.981.

In the case of GUUCAGUCGGCGUAAUGGUAGCGCGUCUCCCUCCUAAGGAGAAGACUGCGGGUUCGAGUCCCGUACGGAACG [C5A U8C A21G], the yeast fitness came out at 0.53.

Turning to GUUCCGUUGGCGUAAUGGAAACGCGUCUCCCUCCUAAGGAGAAGACUGCGGGUUCGAGUCCCGUACGGACCG [U19A A70C], the yeast fitness stood at 1.03.

As to GUUCGGUUGGCGUACUGGUAUCGUGUCUCCCUCCUAAGGAGAAGACUGCGGGUUCGGGUCCCGUACUGAACG [C5G A15C A21U C24U A57G G67U], the yeast fitness was not above 0.5.

As for GUUCCGUUGGCGUAAUGGUAACGCGUCCCCCUCCUAAGGAGAAGACUGCGGGUUUGAGUCCCGUACCGAACG [U28C C55U G67C], the yeast fitness was found to be 0.557.

In the case of GUUCCGUUGGCGUAAUGGUAACCCGUCUCCCUCCUAAGGAGAAGACUGGGCAUUCGAGUCCCGUACGGAACG [G23C C49G G51C G52A], the yeast fitness is not above 0.5.

Turning to GUUCCAUUGGCGUAAUGGUAACGCGUCUCCCUCCUAAGGAGAAGACUGCGGGUUCGAGUCCCGUACGCGACG [G6A G68C A69G], the yeast fitness amounted to 0.568.

Consider GUUCGGUUGGCGUAAUGGUAACGCGUCUCCGUCCUAAGGAGUAGACUGCGGGUUCGAGUCCCGUACGGAACG [C5G C31G A42U], for which the yeast fitness was determined as 0.623.

Consider GUUACGUUGGCGUAAUGGUAACGCGUUUCCCUCCUAAGGAGAAGACUGCGGGUUCGAGUCUCGUACGGAACG [C4A C27U C61U], for which the yeast fitness was found to be 0.62.

As to GUUCCGUUGGCGUAAUGCUAACGCGUCUGCCUCCUCAGGAGAACACUGCAGGUUCGAGUCCCGUACGGAACG [G18C C29G A36C G44C G50A], the yeast fitness was 0.526.

Regarding GUUCCGUUGGCGUAAUGGUAGCGCGUCUCCCUCCUACGGAGAUGACUGCGGGUUCGAGUCCCGUACGGAACG [A21G A37C A43U], the yeast fitness is 0.618.

With GUUCCGUUGGCGUAAUAGUAACGCGUCUCCCUCCUAAGGAGAAGACUGCGGGUUCGAGUCACAUACAGAACG [G17A C61A G63A G67A], the yeast fitness was 0.542.

Regarding GUUCCGUUGGCGUAAUGGUAACGCGUCUCACUCCUAAGGAGAAGACCGCGGGUUCGAAUCCCGUACGGUACG [C30A U47C G58A A69U], the yeast fitness was determined as 0.563.

Regarding GUUCCGUUGGCGCAAUGGUAACGCGUCUCCCUCCUAAGGAGAAGACUACGGGUUCGAGUCCCGUACGGAACG [U13C G48A], the yeast fitness was 0.853.

On to GUUCCGUUGGCGUAAUGGUAACGCGUCUUCCUCCUAAGGAGAAGACUGCGGGUUCGAGUCCCGUACGGAACG [C29U], for which the yeast fitness is 0.989.

As for GUUCCGUUGGCGUAAUGGUAUCGCGUCUCCCGCCUAGGGAGAAGGCUGCGGGUUAGAGUCCCGUACGGAACG [A21U U32G A37G A45G C55A], the yeast fitness is not above 0.5.

On to GUUCCGUUGGCGUAAUGGUAGCGCGUCUUCCUCCUAAGGACAAGACUGCGGGUUCGAGUCCCGUACGGAACG [A21G C29U G41C], for which the yeast fitness was found to be 0.562.

As for GUUCCGUUGGCGUAAUGGGAACGCGUCUCCCUCCUAAGGAGAAGACUCCGGGUUCGAGUCCCGUACGGAACG [U19G G48C], the yeast fitness is 0.948.

Take GUUACCUAGGCGUAAUGGUCUCGCGUCUCCCUUCUAAGGAGAAGAUUGCGGGUUCGGGUCCCGUACGGAACG [C4A G6C U8A A20C A21U C33U C46U A57G]: the yeast fitness is not above 0.5.

Take GUUCCGUUGGCGUAAUGGUAACGCGUCUGCCUCCUAAGGAGAAGAAUGCGGGUUCGAGUCCCGUACGAAACG [C29G C46A G68A]: the yeast fitness is not above 0.5.

As for GUUCAGUUGGCGUAAUGGUAACGCGUCUCCCUCCUAAGGCGAAGAUUGCGGCUUCGAGUCCCGUACGGACCG [C5A A40C C46U G52C A70C], the yeast fitness was not above 0.5.

In the case of GUUCCGUUGGCGUAACGGUAACGCGUCUCCCUCCUAAGGAGAAGACUGCGGGUUCGAGUCCCGUACGCAACG [U16C G68C], the yeast fitness amounted to 0.834.

Turning to GUUCCGUUGGCGUAAUGGUCACGCGUCUCCUUCCUAAGGAGAAGACUGCGGGUUCGAGUCCCGUACGGAACG [A20C C31U], the yeast fitness stood at 1.03.

As to GUUGCGUUGGCGUAAUGGUAACGUGUCUCCCUGCUAAGGAGAAGACUAUGGGUUCGAGUCCCGUACGGAACG [C4G C24U C33G G48A C49U], the yeast fitness was not above 0.5.

Consider GUUCCGUUGGCGUAAUGGUAACGCGUCUCCUUGCUAAGGAGAAGACUGCGGGUUCGAGUCCCGUACGGAACG [C31U C33G], for which the yeast fitness was found to be 0.785.

Regarding GUUCCGUUGGCGUAAUGGUAACGCGUCUCCCUCCUAAGGAGAAGACUGCCGGUUCGAGUUCAGUACGGAACG [G50C C60U C62A], the yeast fitness turned out to be 0.676.

Consider GUUCCGUUGGCGUAAUGGUAAGGCGUCUCCCUCAUAAGGAGAAGACUGAGGGUUCGAGUCCCGUACGGAACG [C22G C34A C49A], for which the yeast fitness was determined as 0.818.

For the variant GUUCCGUUGGCGUAAUGGUAACGCGUCUCCCUCCUAAGGAGAAGACUGCCGGUUCGAGUCUCGUACGGAACG [G50C C61U], the yeast fitness is 0.609.

Turning to GUUCCGUUGGCGUAAAGGUAACGCGUCUCCCCCCUAUGGAGAAGACUGAGGGUUCGAGUUCCGUACGCAACG [U16A U32C A37U C49A C60U G68C], the yeast fitness was not above 0.5.

Turning to GUUCCGUUGGCGUAAUGGUAACGCGUCUCCCUCAUAAGGAGAAGACUGCGGGUUCGAGUCCCGUAUGGAACG [C34A C66U], the yeast fitness came out at 0.764.

Regarding GUUCCGUUCGCGUAAUGGUAACGCGUCUCUCUCCUAAGGAGAAGACUCCGGGUUCGAGUCCCGUACGGAACG [G9C C30U G48C], the yeast fitness is not above 0.5.

Regarding GUUCCCUUGGCGUAAGGGUCACGCAUCUCCCUCCUAAGGAGAUGACUGCAGGUUUGAGUCCCGUACGGAACG [G6C U16G A20C G25A A43U G50A C55U], the yeast fitness was not above 0.5.

As to GUUCCGUUGGCGUAGUGGUAACGCGUCUCCCUCCUAAGGAGAAGACUGCCGGUUCGAGUUCCGUACGGAACG [A15G G50C C60U], the yeast fitness was not above 0.5.

For the variant GUUCCGUUGGUGUAAUGGUAACGCGUCUCCCUCCUAAGGAGAAGCCUGCGGGUUCGAGCCCCGUACGGAACG [C11U A45C U59C], the yeast fitness was not above 0.5.

In the case of GUUCCGUUGGCGUAAUGGUAACGCAUCUCCCUCCUAAGGAGAAGACUGCGGGCUCGAGUCCCGUACGGAACG [G25A U53C], the yeast fitness stood at 0.819.

Consider GUUCGGUUGGCGUAAUGGUAACGCGUCACCCUCCUAAGGAGAAGACUGCGGGUUCGAGUCCCGUACGGAACG [C5G U28A], for which the yeast fitness was determined as 0.669.

For GUUCCCUUGGCGUAAUGGCAACGCGUCUUCCUCCUAACGAGAAGACCGCGGGUUCGAGUCCCGUACGGAACG [G6C U19C C29U G38C U47C], the yeast fitness is not above 0.5.

As to GUUCCGAUAGCGAAAUGGUAACGCGUCUCCCUCCUAAGGAGAAGACUGCGGGUUCGAGUCCCGUACGGAACG [U7A G9A U13A], the yeast fitness is 0.6.

Source of the values: the RNAGym collection of RNA variant scans (doi:10.1126/science.aae0568).
